Source: ChEMBL document CHEMBL3352776, “Synthesis and biological evaluation of novel chiral diazepine derivatives as bombesin receptor subtype-3 (BRS-3) agonists incorporating an antedrug approach” (Bioorg Med Chem, 2015)
pEC50: −log10 of the molar value. In brackets after ≈: the same amount, converted by molar mass.

Assays:
[1] = Cmax in mouse at 30 mg/kg, po; type: ADME, organism-based; parameters: dose 30 mg/kg, route oral; conditions: in vivo
[2] = Fraction unbound in mouse plasma; type: ADME, cell-free
In short: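 Unbound fraction measured in mouse plasma.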

Mus musculus [3] = test: Half life in mouse assessed as 2-[(5R)-4-[2-(3-Hydroxyphenyl)acetyl]-8-(trifluoromethyl)-1,2,3,5-tetrahydropyrido[2,3-e][1,4]diazepin-5-yl]acetic acid at 30 mg/kg, po; type: ADME, organism-based; parameters: dose 30 mg/kg, route oral; conditions: in vivo
[4] = (§1) Half life in mouse at 30 mg/kg, po; type: ADME, organism-based; parameters: dose 30 mg/kg, route oral; conditions: in vivo
Mus musculus [5] = test: Tmax in mouse assessed as 2-[(5R)-4-[2-(3-hydroxyphenyl)acetyl]-8-(trifluoromethyl)-1,2,3,5-tetrahydropyrido[2,3-e][1,4]diazepin-5-yl]acetic acid at 30 mg/kg, po; type: ADME, organism-based; parameters: dose 30 mg/kg, route oral; conditions: in vivo
[6] = (§2) AUC in mouse at 30 mg/kg, po; type: ADME, organism-based, Plasma; parameters: dose 30 mg/kg, route oral; conditions: plasma
[7] = Solubility of the compound in JP2; type: physicochemical
Mus musculus [8] = test: AUC in mouse assessed as 2-[(5R)-4-[2-(3-Hydroxyphenyl)acetyl]-8-(trifluoromethyl)-1,2,3,5-tetrahydropyrido[2,3-e][1,4]diazepin-5-yl]acetic acid at 30 mg/kg, po; type: ADME, organism-based, Plasma; parameters: dose 30 mg/kg, route oral; conditions: in vivo
[9] = target: T1, Bombesin receptor subtype-3 (Mus musculus, UniProt O54798); test: Agonist activity at mouse BRS3 expressed in CHO-K1 cells by IP-One HTRF assay; type: cell-based
T1 sequence (O54798 whole entry): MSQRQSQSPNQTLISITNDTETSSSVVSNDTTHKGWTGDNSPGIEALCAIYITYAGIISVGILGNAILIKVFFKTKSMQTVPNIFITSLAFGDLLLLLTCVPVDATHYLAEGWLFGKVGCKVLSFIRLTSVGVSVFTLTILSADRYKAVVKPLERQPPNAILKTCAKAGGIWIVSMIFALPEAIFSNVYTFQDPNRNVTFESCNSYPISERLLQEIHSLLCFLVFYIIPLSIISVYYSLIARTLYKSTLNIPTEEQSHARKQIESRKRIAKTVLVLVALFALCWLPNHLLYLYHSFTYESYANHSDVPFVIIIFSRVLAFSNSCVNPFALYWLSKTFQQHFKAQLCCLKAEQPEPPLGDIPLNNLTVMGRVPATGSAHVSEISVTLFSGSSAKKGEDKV

[10] = Tmax in mouse at 30 mg/kg, po; type: ADME, organism-based; parameters: dose 30 mg/kg, route oral; conditions: in vivo
[11] = target: T2, Bombesin receptor subtype-3 (Homo sapiens, UniProt P32247); test: Agonist activity at human BRS3 expressed in CHO-K1 cells by IP-One HTRF assay; type: cell-based
T2 sequence (P32247 whole entry): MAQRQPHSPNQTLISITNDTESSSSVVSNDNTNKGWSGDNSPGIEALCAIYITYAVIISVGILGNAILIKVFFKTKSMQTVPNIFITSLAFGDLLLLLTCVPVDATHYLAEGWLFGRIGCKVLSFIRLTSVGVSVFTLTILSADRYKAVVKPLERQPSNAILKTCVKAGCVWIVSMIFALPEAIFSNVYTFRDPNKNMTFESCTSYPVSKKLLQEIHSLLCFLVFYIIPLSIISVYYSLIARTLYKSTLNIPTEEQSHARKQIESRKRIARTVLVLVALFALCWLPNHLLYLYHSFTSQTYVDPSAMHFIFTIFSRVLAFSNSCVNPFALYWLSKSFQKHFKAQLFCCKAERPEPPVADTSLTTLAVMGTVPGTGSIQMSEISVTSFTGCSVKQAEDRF

Mus musculus [12] = test: Cmax in mouse assessed as 3-[2-[(5R)-5-(carboxymethyl)-8-(trifluoromethyl)-1,2,3,5-tetrahydropyrido[2,3-e][1,4]diazepin-4-yl]-2-oxoethyl]benzoic acid inactive metabolite at 30 mg/kg, po; type: ADME, organism-based; parameters: dose 30 mg/kg, route oral; conditions: in vivo
In short: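 Mice acclimated 7–11 days with free access to chow and tap water, then given the ester parent orally at 30 mg/kg as a suspension in 0.5 (w/v)% methyl cellulose 400. Plasma was stored at −20 °C. The carboxylic acid metabolite was quantified in plasma by LC–MS/MS. Cmax is the average of 2 or 3 mice.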

Mus musculus [13] = test: Drug metabolism in mouse assessed as ratio of compound to 3-[2-[(5R)-5-(carboxymethyl)-8-(trifluoromethyl)-1,2,3,5-tetrahydropyrido[2,3-e][1,4]diazepin-4-yl]-2-oxoethyl]benzoic acid inactive metabolites at 30 mg/kg, po; type: ADME, organism-based; parameters: dose 30 mg/kg, route oral; conditions: in vivo
Mus musculus [14] = test: Antiobesity activity in po dosed C57BL/6N mouse assessed as anorectic effect; type: functional, organism-based
In short: (§3)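 Male C57BL/6N mice, 7 weeks old, were fasted 16 h, housed singly and habituated 1 h. They then received a single oral dose (1, 3, 10, 30 mg/kg) or vehicle (0.5% methylcellulose). Chow was given 1 h later and cumulative intake over 6 h was recorded. n = 4–5; Dunnett's test versus vehicle.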

Mus musculus [15] = test: Drug metabolism in mouse assessed as ratio of compound to 2-[(5R)-4-[2-(3-hydroxyphenyl)acetyl]-8-(trifluoromethyl)-1,2,3,5-tetrahydropyrido[2,3-e][1,4]diazepin-5-yl]acetic acid at 30 mg/kg, po; type: ADME, organism-based; parameters: dose 30 mg/kg, route oral; conditions: in vivo
Canis familiaris [16] = test: Cardiotoxicity in beagle dog assessed as blood pressure at 3 mg/kg/3 ml, iv for 30 mins; type: toxicity, organism-based, Canis lupus familiaris; parameters: route intravenous; conditions: in vivo, 0.5 h
In short: (§4)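 Dogs were anaesthetized with halothane (0.5–1.5% end-tidal) after iv thiopental 30 mg/kg. Compound was dispersed at 1 mg/mL in 20% hydroxypropyl-β-cyclodextrin and infused into the femoral vein at 3 mg/kg/3 mL over 30 min. Femoral artery HR and mean BP were recorded for 60 min, normalized to the 0-min value; n = 2.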

Mus musculus [17] = test: as §1; type: ADME, organism-based; parameters: dose 30 mg/kg, route oral; conditions: in vivo, BLD = below limit of detection
Mus musculus [18] = test: Cmax in mouse assessed as 2-[(5R)-4-[2-(3-hydroxyphenyl)acetyl]-8-(trifluoromethyl)-1,2,3,5-tetrahydropyrido[2,3-e][1,4]diazepin-5-yl]acetic acid inactive metabolite at 30 mg/kg, po; type: ADME, organism-based; parameters: dose 30 mg/kg, route oral; conditions: in vivo
Mus musculus [19] = test: as §2; type: ADME, organism-based, Plasma; parameters: dose 30 mg/kg, route oral; conditions: in vivo, BLD = below limit of detection
Canis familiaris [20] = test: Cardiotoxicity in beagle dog assessed as heart rate at 3 mg/kg/3 ml, iv for 30 mins; type: toxicity, organism-based, Canis lupus familiaris; parameters: route intravenous; conditions: in vivo, 0.5 h; in short: as §4
Mus musculus [21] = test: Antiobesity activity in C57BL/6N mouse assessed as reduction in food intake at 30 mg/kg, po single dose; type: functional; in short: as §3

Compound | Cmax [1] [nM] | pEC50 [9] | pEC50 [11] | Cmax (Mus musculus [12]) [nM] | Ratio (Mus musculus [13]) | Ratio (Mus musculus [15]) | Cmax (Mus musculus [18]) [nM] | other results
O=C(O)C[C@@H]1c2ccc(C(F)(F)F)nc2NCCN1C(=O)Cc1cccc(O)c1 | 40 | < 5.00 | < 5.00 |  |  |  |  | fraction unbound [2]: > 0.3; t1/2 (Mus musculus [3]): 15 min; half-life [4]: 15 min; Tmax (Mus musculus [5]): 15 min; AUC [6]: 1230 ng·h/mL; solubility [7]: 780 µg/mL (≈ 1910 µM); AUC (Mus musculus [8]): 1230 ng·h/mL; Tmax [10]: 15 min
CCCCOC(=O)c1cccc(CC(=O)N2CCNc3nc(C(F)(F)F)ccc3[C@H]2CC(=O)O)c1 | 28.5 | 8.25 | 8.40 | 1630 | 0.0175 |  |  | 
CC(C)CC(=O)Oc1cccc(CC(=O)N2CCNc3nc(C(F)(F)F)ccc3[C@H]2CC(=O)O)c1 |  | 7.37 | 7.92 |  |  | 0 | 1260 | inhibition (Mus musculus [14]): Dose-dependent effect; fraction unbound [2]: 0.108; Activity (Canis familiaris [16]): Non-toxic; t1/2 (Mus musculus [17]): BLD; AUC (Mus musculus [19]): BLD; Activity (Canis familiaris [20]): Non-toxic; solubility [7]: 900 µg/mL (≈ 1820 µM); inhibition in vivo at 30 mg/kg (Mus musculus [21]): 30%
CC(C)(C)COC(=O)c1cccc(CC(=O)N2CCNc3nc(C(F)(F)F)ccc3[C@H]2CC(=O)O)c1 | 12.7 | 8.09 | 8.25 | 197 | 0.0643 |  |  | 
CC(C)OC(=O)c1cccc(CC(=O)N2CCNc3nc(C(F)(F)F)ccc3[C@H]2CC(=O)O)c1 | 1240 | 7.35 | 7.40 | 918 | 1.35 |  |  | 
CC(C)COc1cccc(CC(=O)N2CCNc3nc(C(F)(F)F)ccc3[C@H]2CC(=O)O)c1 |  |  |  |  |  |  |  | Activity (Canis familiaris [16]): Toxic; Activity (Canis familiaris [20]): Toxic
CC(C)COC(=O)c1cccc(CC(=O)N2CCNc3nc(C(F)(F)F)ccc3[C@H]2CC(=O)O)c1 | 30.8 | 8.27 | 8.38 | 2120 | 0.0145 |  |  | 
O=C(O)C[C@@H]1c2ccc(C(F)(F)F)nc2NCCN1C(=O)Cc1cccc(C(=O)O)c1 |  | < 5.00 | < 5.00 |  |  |  |  | 
CC(C)(C)CC(=O)Oc1cccc(CC(=O)N2CCNc3nc(C(F)(F)F)ccc3[C@H]2CC(=O)O)c1 | 5.8 | 7.70 | 8.06 |  |  | 0.179 | 32.5 | 
CCCCC(=O)Oc1cccc(CC(=O)N2CCNc3nc(C(F)(F)F)ccc3[C@H]2CC(=O)O)c1 | 28.5 | 7.46 | 7.72 |  |  | 0.0175 | 1630 | 
CC(C)C(=O)Oc1cccc(CC(=O)N2CCNc3nc(C(F)(F)F)ccc3[C@H]2CC(=O)O)c1 |  | 6.55 | 7.17 |  |  | 0 | 680 | 
O=C(O)C[C@@H]1c2ccc(C(F)(F)F)nc2NCCN1C(=O)Cc1cccc(C(=O)OCC2CC2)c1 | 39.3 | 8.43 | 8.47 | 300 | 0.131 |  |  | 
O=C(O)C[C@@H]1c2ccc(C(F)(F)F)nc2NCCN1C(=O)Cc1cccc(OC(=O)CC2CC2)c1 |  | 7.09 | 7.38 |  |  | 0 | 607 | 
